Assay results from ChEMBL document CHEMBL1139179, “5-Alkynyl-2'-deoxyuridines: chromatography-free synthesis and cytotoxicity evaluation against human breast cancer cells” (Bioorg Med Chem, 2007).

Columns and labels:
MDA-MB-231 = assay: Cytotoxicity against human MDA-MB-231 cells after 72 hrs; format: functional, cell-based; conditions: MDA-MB-231, 72 h
Procedure, shortened: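 MDA-MB-231 cells (100 μL at 5000 cells/mL) grown 72 h at 37 °C, 5% CO2, then given graded concentrations (six replicates) for a further 72 h. Glutardialdehyde fixation, 0.02 M crystal violet staining, 70% ethanol elution, absorbance at 590 nm. A day-0 biomass plate was subtracted and the control taken as 100%. IC50 is 50% proliferation inhibition, mean of at least two independent runs.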

MCF7 [1] = assay: Cytotoxicity against human MCF7 cells after 96 hrs; conditions: MCF7, 96 h
MCF7 [2] = assay: Cytotoxicity against human MCF7 cells after 72 hrs; format: functional, cell-based; conditions: MCF7, 72 h

| Structure (SMILES) | IC50 (MDA-MB-231) [µM] | IC50 (MCF7 [1]) [µM] | IC50 (MCF7 [2]) [nM] |
| --- | --- | --- | --- |
| CC(C)(C)c1ccc(C#Cc2cn([C@H]3C[C@H](O)[C@@H](CO)O3)c(=O)[nH]c2=O)cc1 | > 50 | 9.5 | – |
| CCCC#Cc1cn([C@H]2C[C@H](O)[C@@H](CO)O2)c(=O)[nH]c1=O | > 50 | > 50 | – |
| C#Cc1cn([C@H]2C[C@H](O)[C@@H](CO)O2)c(=O)[nH]c1=O | 4.4 | 0.4 | – |
| CCCCCc1ccc(C#Cc2cn([C@H]3C[C@H](O)[C@@H](CO)O3)c(=O)[nH]c2=O)cc1 | 29.2 | 37 | – |
| O=c1[nH]cc(F)c(=O)[nH]1 [FLUOROURACIL] | 9.6 | – | 4800 |
| Cc1ccc(C#Cc2cn([C@H]3C[C@H](O)[C@@H](CO)O3)c(=O)[nH]c2=O)cc1 | > 50 | – | 900 |
| C[Si](C)(C)C#Cc1cn([C@H]2C[C@H](O)[C@@H](CO)O2)c(=O)[nH]c1=O | 4.2 | 1.6 | – |
| O=c1[nH]c(=O)n([C@H]2C[C@H](O)[C@@H](CO)O2)cc1C#CC1(O)CCCCC1 | > 50 | > 50 | – |
| O=c1[nH]c(=O)n([C@H]2C[C@H](O)[C@@H](CO)O2)cc1C#CC1CC1 | > 50 | > 50 | – |
